Measurements reported in ChEMBL document CHEMBL3286203, “Reactive oxygen species (ROS) inducible DNA cross-linking agents and their effect on cancer cells and normal lymphocytes” (J Med Chem, 2014).
Active and inactive are the calls of the source. The calls are words filed in the database; no cut-off is given here.

Key:
SF-539 = test: Cytotoxicity against human SF539 cells assessed as growth inhibition at 10 uM after 48 hrs by SRB assay; type: functional, cell-based
Procedure, shortened: (§1)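 Single-dose screen run by the NCI Developmental Therapeutics Program (NCI-60). Cells were grown in RPMI 1640 with 5% fetal bovine serum and 2 mM L-glutamine. They were plated at 5000–40 000 cells/well, depending on doubling time. Each line was run in two plates and exposed to 10 μM drug for 48 h at 37 °C, 5% CO2, 100% humidity. Read-out was growth percent.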

SNB-75 = test: Cytotoxicity against human SNB75 cells assessed as growth inhibition at 10 uM after 48 hrs by SRB assay; type: functional, cell-based
Procedure, shortened: (§2)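 NCI-60 DTP human tumour line screen. Cells grown in RPMI 1640 with 5% fetal bovine serum and 2 mM L-glutamine, plated at 5000–40 000 cells/well according to doubling time. Single dose of 10 μM for 48 h at 37 °C, 5% CO2, 95% air, 100% humidity, two plates per line. Read-out is growth percent.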

U-251 = test: Cytotoxicity against human U251 cells assessed as growth inhibition at 10 uM after 48 hrs by SRB assay; type: functional, cell-based; procedure, shortened: as §2
LOX IMVI = test: Cytotoxicity against human LOXIMVI cells assessed as growth inhibition at 10 uM after 48 hrs by SRB assay; type: functional, cell-based
Procedure, shortened: (§3)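 NCI DTP 60-cell-line screen run at the NCI. Cells were grown in RPMI 1640 with 5% FBS and 2 mM L-glutamine. They were seeded at 5000–40 000 cells/well depending on doubling time and grown in two plates per line. Each was exposed to a single 10 μM dose for 48 h at 37 °C, 5% CO2, 95% air, 100% humidity. Read-out was percent growth.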

SK-MEL-2 = test: Cytotoxicity against human SK-MEL-2 cells assessed as growth inhibition at 10 uM after 48 hrs by SRB assay; type: functional, cell-based; procedure, shortened: as §1
SK-MEL-5 = test: Cytotoxicity against human SK-MEL-5 cells assessed as growth inhibition at 10 uM after 48 hrs by SRB assay; type: functional, cell-based; procedure, shortened: as §1
OVCAR-3 = test: Cytotoxicity against human OVCAR3 cells assessed as growth inhibition at 10 uM after 48 hrs by SRB assay; type: functional, cell-based; procedure, shortened: as §1
OVCAR-5 = test: Cytotoxicity against human OVCAR5 cells assessed as growth inhibition at 10 uM after 48 hrs by SRB assay; type: functional, cell-based; procedure, shortened: as §1
786-0 = test: Cytotoxicity against human 786-0 cells assessed as growth inhibition at 10 uM after 48 hrs by SRB assay; type: functional, cell-based; procedure, shortened: as §3
ACHN = test: Cytotoxicity against human ACHN cells assessed as growth inhibition at 10 uM after 48 hrs by SRB assay; type: functional, cell-based; procedure, shortened: as §3
CAKI-1 = test: Cytotoxicity against human Caki1 cells assessed as growth inhibition at 10 uM after 48 hrs by SRB assay; type: functional, cell-based; procedure, shortened: as §3
SN12C = test: Cytotoxicity against human SN12C cells assessed as growth inhibition at 10 uM after 48 hrs by SRB assay; type: functional, cell-based; procedure, shortened: as §2
UO-31 = test: Cytotoxicity against human UO31 cells assessed as growth inhibition at 10 uM after 48 hrs by SRB assay; type: functional, cell-based; procedure, shortened: as §2
DU-145 = test: Cytotoxicity against human DU145 cells assessed as growth inhibition at 10 uM after 48 hrs by SRB assay; type: functional, cell-based; procedure, shortened: as §3
MDA-MB-231 = test: Cytotoxicity against human MDA-MB-231 cells assessed as growth inhibition at 10 uM after 48 hrs by SRB assay; type: functional, cell-based; procedure, shortened: as §1
T47D [1] = test: Cytotoxicity against human T47D cells assessed as growth inhibition at 10 uM after 48 hrs by SRB assay; type: functional, cell-based; procedure, shortened: as §2
MDA-MB-468 = test: Cytotoxicity against human MDA-MB-468 cells assessed as growth inhibition at 10 uM after 48 hrs by SRB assay; type: functional, cell-based; procedure, shortened: as §1
HOP-92 [2] = test: Cytotoxicity against human HOP92 cells after 48 hrs by SRB assay; type: functional; details: HOP-92, 48 h
Procedure, shortened: (§4)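 GI50 was determined in the NCI Developmental Therapeutics Program in vitro 60-line cancer screen. Tumour lines were maintained in RPMI 1640 containing 5% FBS and 2 mM L-glutamine. Cells were inoculated at 5000–40 000 cells/well according to each line's doubling time before drug exposure.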

NCI-H322M [3] = test: Cytotoxicity against human NCI-H322M cells after 48 hrs by SRB assay; type: functional
Procedure, shortened: (§5)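 GI50 from the NCI Developmental Therapeutics Program in vitro human tumor cell screen. Cell lines were maintained in RPMI 1640 with 5% fetal bovine serum and 2 mM L-glutamine. They were seeded at 5000–40 000 cells/well, depending on each line's doubling time, then exposed to drug for 48 h at 37 °C, 5% CO2.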

HCC 2998 = test: Cytotoxicity against human HCC2998 cells after 48 hrs by SRB assay; type: functional; details: HCC 2998, 48 h; procedure, shortened: as §4
SK-MEL-28 = test: Cytotoxicity against human SK-MEL-28 cells after 48 hrs by SRB assay; type: functional; details: SK-MEL-28, 48 h; procedure, shortened: as §5
T47D [4] = test: Cytotoxicity against human T47D cells after 48 hrs by SRB assay; type: functional
Procedure, shortened: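 GI50 from the NCI-60 DTP human tumour line screen. Lines grown in RPMI 1640 with 5% fetal bovine serum and 2 mM L-glutamine, plated at 5000–40 000 cells/well according to doubling time. Incubated 48 h at 37 °C, 5% CO2.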

HOP-92 [5] = test: Cytotoxicity against human HOP92 cells assessed as growth inhibition at 10 uM after 48 hrs by SRB assay; type: functional, cell-based; procedure, shortened: as §3
NCI-H226 = test: Cytotoxicity against human NCI-H226 cells assessed as growth inhibition at 10 uM after 48 hrs by SRB assay; type: functional, cell-based; procedure, shortened: as §1
NCI-H322M [6] = test: Cytotoxicity against human NCI-H322M cells assessed as growth inhibition at 10 uM after 48 hrs by SRB assay; type: functional, cell-based; procedure, shortened: as §1
HCT-116 = test: Cytotoxicity against human HCT116 cells assessed as growth inhibition at 10 uM after 48 hrs by SRB assay; type: functional, cell-based; procedure, shortened: as §3
HT-29 = test: Cytotoxicity against human HT-29 cells assessed as growth inhibition at 10 uM after 48 hrs by SRB assay; type: functional, cell-based; procedure, shortened: as §3
SW-620 = test: Cytotoxicity against human SW620 cells assessed as growth inhibition at 10 uM after 48 hrs by SRB assay; type: functional, cell-based; procedure, shortened: as §2
SF-268 = test: Cytotoxicity against human SF268 cells assessed as growth inhibition at 10 uM after 48 hrs by SRB assay; type: functional, cell-based; procedure, shortened: as §1
[7] = Induction of [32P]-labeled 49-mer oligonucleotide duplex DNA 12 with GNC sequence at terminus (unknown origin) interstrand cross-linking at 50 uM after 16 hrs by PAGE in presence of H2O2
Procedure, shortened: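 32P-labelled 12a (1.0 μM) annealed with 1.5 equiv of 12b in 10 mM potassium phosphate pH 7 / 100 mM NaCl (65 °C for 3 min, then slow cooling). Duplex incubated with compound (final 1 μM–5 mM), with or without H2O2, in NaCl and potassium phosphate pH 8 at room temperature for 16 h. Quenched in formamide; 20% denaturing PAGE.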

EKVX = test: Cytotoxicity against human EKVX cells assessed as growth inhibition at 10 uM after 48 hrs by SRB assay; type: functional, cell-based; procedure, shortened: as §3
SR = test: Cytotoxicity against human SR cells assessed as growth inhibition at 10 uM after 48 hrs by SRB assay; type: functional, cell-based; procedure, shortened: as §2

| SMILES | growth inhibition (GI) (SF-539) | growth inhibition (GI) (SNB-75) | growth inhibition (GI) (U-251) | growth inhibition (GI) (LOX IMVI) | growth inhibition (GI) (SK-MEL-2) | growth inhibition (GI) (SK-MEL-5) | growth inhibition (GI) (OVCAR-3) | growth inhibition (GI) (OVCAR-5) | growth inhibition (GI) (786-0) | growth inhibition (GI) (ACHN) | growth inhibition (GI) (CAKI-1) | growth inhibition (GI) (SN12C) | growth inhibition (GI) (UO-31) | growth inhibition (GI) (DU-145) | growth inhibition (GI) (MDA-MB-231) | growth inhibition (GI) (T47D [1]) | growth inhibition (GI) (MDA-MB-468) | growth inhibition (GI) (HOP-92 [5]) | growth inhibition (GI) (NCI-H226) | growth inhibition (GI) (NCI-H322M [6]) | other results |
| --- | --- | --- | --- | --- | --- | --- | --- | --- | --- | --- | --- | --- | --- | --- | --- | --- | --- | --- | --- | --- | --- |
| CC1(C)OB(c2ccc(N(CCCl)CCBr)cc2)OC1(C)C | Active | Active | Active | Active | Active | Active | Active | Active | Active | Active | Active | Active | Active | Active | Active | Active | Active | Active | Active | Active | GI50 (HOP-92 [2]): 12.8 µM; GI50 (NCI-H322M [3]): 32.5 µM; GI50 (HCC 2998): 24 µM; GI50 (SK-MEL-28): 20.6 µM; GI50 (T47D [4]): 12 µM; growth inhibition (GI) (HCT-116): Active; growth inhibition (GI) (HT-29): Active; growth inhibition (GI) (SW-620): Active; growth inhibition (GI) (SF-268): Active; Activity [7]: 3%; growth inhibition (GI) (EKVX): Active; growth inhibition (GI) (SR): Active |
| CC1(C)OB(c2ccc(N(CCCl)CCOS(C)(=O)=O)cc2)OC1(C)C | Active | Active | Active | Active | Active | Active | Active | Active | Active | Active | Active | Active | Active | Active | Active | Active | Active | Active | Active | Active | GI50 (HOP-92 [2]): 11.5 µM; GI50 (NCI-H322M [3]): 28.2 µM; GI50 (HCC 2998): 14.6 µM; GI50 (SK-MEL-28): 15.6 µM; GI50 (T47D [4]): 8.49 µM; growth inhibition (GI) (HCT-116): Active; growth inhibition (GI) (HT-29): Active; growth inhibition (GI) (SW-620): Active; growth inhibition (GI) (SF-268): Active; Activity [7]: 3%; growth inhibition (GI) (EKVX): Active; growth inhibition (GI) (SR): Active |
| CC1(C)OB(c2ccc(N(CCBr)CCOS(C)(=O)=O)cc2)OC1(C)C | Active | Active | Active | Active | Active | Active | Active | Active | Active | Active | Active | Active | Active | Active | Active | Active | Active | Active | Active | Active | growth inhibition (GI) (HCT-116): Active; growth inhibition (GI) (HT-29): Active; growth inhibition (GI) (SW-620): Active; growth inhibition (GI) (SF-268): Active; Activity [7]: 3%; growth inhibition (GI) (EKVX): Active; growth inhibition (GI) (SR): Active |
| CC1(C)OB(c2ccc(COC(=O)N(CCCl)CCCl)cc2)OC1(C)C | inactive | inactive | inactive | inactive | inactive | inactive | inactive | inactive | inactive | inactive | inactive | inactive | inactive | inactive | inactive | inactive | inactive | inactive | inactive | inactive | growth inhibition (GI) (HCT-116): inactive; growth inhibition (GI) (HT-29): inactive; growth inhibition (GI) (SW-620): inactive; growth inhibition (GI) (SF-268): inactive; growth inhibition (GI) (EKVX): inactive; growth inhibition (GI) (SR): inactive |
| CC1(C)OB(c2ccc(N(CCBr)CCBr)cc2)OC1(C)C | Active | Active | Active | Active | Active | Active | Active | Active | Active | Active | Active | Active | Active | Active | Active | Active | Active | Active | Active | Active | growth inhibition (GI) (HCT-116): Active; growth inhibition (GI) (HT-29): Active; growth inhibition (GI) (SW-620): Active; growth inhibition (GI) (SF-268): Active; Activity [7]: 3%; growth inhibition (GI) (EKVX): Active; growth inhibition (GI) (SR): Active |
